Assay outcomes from PubChem BioAssay.
Most compounds without a hit are left out; they make up all but 9.6% or so of the library.
TNAP inh noacc – inhibitors of human TNAP without phosphate acceptor; purified TNAP, CDP-star luminescence, 30 min; inhibition, % at 20 µM; actives 0.26% (n = 200,000); AID 1012;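 active = tissue-nonspecific alkaline phosphatase inhibition above about 50% at 20 µM in the single-dose screen, limit read from the data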
Target sequence (P05186 whole entry, looked up): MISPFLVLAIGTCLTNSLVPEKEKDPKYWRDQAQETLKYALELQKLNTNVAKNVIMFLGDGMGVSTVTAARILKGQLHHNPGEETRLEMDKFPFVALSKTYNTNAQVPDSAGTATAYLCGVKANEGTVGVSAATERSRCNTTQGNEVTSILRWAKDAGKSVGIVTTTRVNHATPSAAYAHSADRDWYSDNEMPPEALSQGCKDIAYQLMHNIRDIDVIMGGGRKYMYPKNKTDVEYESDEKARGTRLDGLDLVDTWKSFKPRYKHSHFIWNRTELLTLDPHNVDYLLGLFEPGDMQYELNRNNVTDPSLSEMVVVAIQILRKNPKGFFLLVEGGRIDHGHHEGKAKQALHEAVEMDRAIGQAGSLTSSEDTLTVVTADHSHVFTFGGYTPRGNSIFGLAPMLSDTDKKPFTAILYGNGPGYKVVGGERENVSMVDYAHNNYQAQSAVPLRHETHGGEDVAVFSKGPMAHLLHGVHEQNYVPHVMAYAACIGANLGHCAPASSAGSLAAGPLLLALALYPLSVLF
TNAP inh hiacc – inhibitors of human TNAP at high phosphate acceptor concentration; P05186; purified TNAP, CDP-star luminescence, 1 M DEA; inhibition, % at 20 µM; actives 0.03% (n = 200,000);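 active = over 50% inhibition of tissue-nonspecific alkaline phosphatase at 20 µM in the single-dose screen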
HCT116 bCat-KO – beta-catenin-lacking colon tumor cell growth suppression; HCT116 beta-catenin knockout viability, CellTiter-Glo, 60 h; hits give low values; viability, % at 10 µM; actives 1.5% (n = 140,000); AID 818;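 active = viability at or under a set limit, the compound median less 4 SD, cut at about 6% in these data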
L major viab – inhibitors of Leishmania major promastigote growth; Leishmania major promastigotes, resazurin fluorescence viability; inhibition, % at 10 µM; actives 9% (n = 200,000); AID 1063; in the data active = inhibition above about 50%;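 note: promastigotes grown with compound for 44 hours at 28 °C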
PTEN del growth – PTEN-deleted cell growth suppression. actives 1.2% (n = 140,000). HCT116 PTEN-null viability, CellTiter-Glo, 60 h; hits give low values. AID 827. viability, % at 10 µM;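 active = viability at or below a set limit, 4 SD under the median of all tested compounds, cut at about 3.7% in these data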;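 note: PTEN knockout HCT116 line with beta catenin targeted HCT116 as companion control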
TNAP act hiacc – TNAP (human) activation, high acceptor | P05186 | purified TNAP, CDP-star luminescence, 1 M DEA, 30 min; hits give high values; 0 = EDTA background, 1 = DMSO-only activity | activation factor at 20 µM | 200,000 tested, under 10 active;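 active = activation factor at least 2 at 20 µM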
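system = human TNAP | amount = enzyme diluted 1/800 final | reagent = 100 µM CDP-star substrate | signal = luminescent substrate turnover signal | dosing = one dose, 20 µM | benchmarks = EDTA negative control, DMSO positive control | measure = activation factor | timing = 30 min reaction, room temperature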
Large screens that a line does not name were inactive.

CCOC(=O)C1=NN(C(=O)COc2ccccc2)C(O)(c2ccc(Br)cc2)C1 (centres undefined)	TNAP inh noacc 51 (no result: HCT116 bCat-KO, PTEN del growth)
CSCc1nnc(NC(=O)c2ccc(S(=O)(=O)N(CC(C)C)CC(C)C)cc2)o1	L major viab 79.0
Cc1cc(N/N=C/c2ccc(O)cc2O)nc(-c2ccccc2O)n1	HCT116 bCat-KO 5.9, PTEN del growth 2.7
CCN(CCn1cccn1)Cc1c(C(=O)N2CCCCCCC2)nc2ccc(Cl)cn12	none (no result: HCT116 bCat-KO, PTEN del growth)
O=C(O)CC1COc2ccccc2N1C(=O)c1ccccc1Cl (centres undefined)	none (no result: HCT116 bCat-KO, PTEN del growth)
O=C(/C=C/c1ccc(Br)cc1)c1ccco1	HCT116 bCat-KO 1.0, L major viab 89.0, PTEN del growth 0.8
C=CCCC(=O)Nc1nc(C)c(-c2csc(Nc3cc(Cl)ccc3OC)n2)s1	none
O=C(NC1CCN(C(=O)N2c3ccccc3Sc3ccccc32)CC1)c1ccccc1Cl	L major viab 95
COc1ccc(N(C(=O)c2ccn[nH]2)C(C(=O)NC(C)(C)C)c2ccc(F)cc2)cc1 (centres undefined)	L major viab 81
O=C(CCc1nc2ccccc2n1-c1ccccc1)NCCO	L major viab 55.7
COc1ccc(-c2cc(C3CCN(Cc4cccc(C(F)(F)F)c4)CC3)[nH]n2)cc1	L major viab 67.6 (no result: HCT116 bCat-KO, PTEN del growth)
COc1cc(CNc2nc3ccccc3n2C)cc(OC)c1OC	none
COc1ccc(N=C2SC(CC(=O)Nc3ccc(F)cc3)C(=O)N2Cc2ccco2)cc1 (centres undefined)	none
CCCNc1cc(C)c(C#N)c2nc3ccccc3n12	none
CCCCNCc1cc(Br)c(OCc2cccs2)c(OC)c1	HCT116 bCat-KO 1.4, L major viab 100.6, PTEN del growth 1.3
CC1CCCN(CC(O)COc2ccc(Cl)cc2)C1 (centres undefined)	L major viab 91.2
CC1CCN(CCCCOc2ccc([N+](=O)[O-])cc2)CC1	L major viab 91.3
COc1ccc(/C=C/c2c([N+](=O)[O-])c(=O)n(C)c(=O)n2C)cc1	none (no result: HCT116 bCat-KO, PTEN del growth)
CC(=O)N(C)Cc1ccc(C(=O)CCl)cc1	L major viab 101 (no result: HCT116 bCat-KO, PTEN del growth)
COc1ccc(NC(=S)NCc2cccn2C)cc1	none (no result: HCT116 bCat-KO, PTEN del growth)
CC(=O)c1cc2c(cc1NS(=O)(=O)c1ccccc1F)OCO2	none (no result: HCT116 bCat-KO, PTEN del growth)
CCOC(=O)CS(=O)(=O)c1ccc(O)cc1	none (no result: HCT116 bCat-KO, PTEN del growth)
CCC(c1nnnn1Cc1ccco1)N1CCN(C(=O)c2ccco2)CC1 (centres undefined)	none
O=C(CCCCCn1c(=S)[nH]c2cc3c(cc2c1=O)OCO3)N1CCN(C2CCCCC2)CC1	PTEN del growth 2.7
CCOC(=O)c1ccc(N2NC(=O)/C(=C/c3ccc(OC(=O)c4ccco4)c(OC)c3)C2=O)cc1	L major viab 60.7
C=C(C)C1CC=C(CN2CCC(O)CC2)CC1 (centres undefined)	L major viab 93
NC(=O)c1ccsc1NC(=O)CSc1nnc(Nc2ccccc2)s1	L major viab 57 (no result: HCT116 bCat-KO, PTEN del growth)
O=C(OCC(=O)N1CCc2ccccc21)c1c2c(nc3ccccc13)CCCCC2	L major viab 91
Cc1ccc(C(=O)NC(C#N)=C(Cl)Cl)cc1	none (no result: HCT116 bCat-KO, PTEN del growth)
CCCN1C2CCCC1CC(NC(=O)Nc1cccc(C(C)=O)c1)C2 (centres undefined)	none
Oc1ccc(C=Nc2ccc3ncccc3c2)c(O)c1	HCT116 bCat-KO 1.9, L major viab 93, PTEN del growth 1.7
COc1cc2c(cc1OC)-c1nnc(-c3ccco3)n1C1(CCCC1)C2	L major viab 57.5
O=C(O)CCCCCN1C(=O)/C(=C\c2ccncc2)SC1=S	none
Cn1cnc([N+](=O)[O-])c1Nc1cccc(O)c1	none
CC1CCCN(CC(O)COC(c2ccccc2)c2ccccc2)C1 (centres undefined)	L major viab 99.3 (no result: HCT116 bCat-KO, PTEN del growth)
COc1cc(CCC(=O)Nc2nnc(-c3cccnc3)s2)cc(OC)c1OC	none (no result: HCT116 bCat-KO, PTEN del growth)
CN1C(=O)NC(c2ccccc2)(C(F)(F)F)S/C1=C(/C#N)c1nnc(N2CCOCC2)n1-c1ccccc1 (centres undefined)	none
Clc1nc(Nc2ccccc2)nc(Nc2ccccc2)n1	none
c1ccc(SCCCCNC2CCCC2)cc1	L major viab 87
COc1ccc(-n2c(C)cc(/C=C3\SC(=S)NC3=O)c2C)cc1	none (no result: HCT116 bCat-KO, PTEN del growth)
CC(C)(C)NC(NC(=O)Cc1ccccc1)C(Cl)(Cl)Cl (centres undefined)	none
O=C(Nc1ccc2oc(-c3ccccc3F)nc2c1)c1ncn[nH]1	L major viab 100
O=C(Nc1cccc2nsnc12)C1CC(=O)N(c2ccccc2)C1 (centres undefined)	none
Cc1cc(C)c2c(NC(=S)NC(=O)c3ccccc3)n[nH]c2n1	none (no result: HCT116 bCat-KO, PTEN del growth)
N#Cc1ccccc1Cn1cc(/C=C/[N+](=O)[O-])c2ccccc21	HCT116 bCat-KO 2.1, L major viab 87, PTEN del growth 1.4
CC1CC(OCC(O)CN2CCOCC2)CC(C)(C)C1 (centres undefined)	L major viab 76.9
COC(=O)C1=C(C)NC2=C(C(=O)CCC2)C1c1cn(Cc2ccc(Cl)cc2Cl)nc1-c1ccccc1 (centres undefined)	L major viab 57
CCOc1c(Br)cc(/C=N\NC(=O)c2ccccc2)cc1OC	none
O=C(Nc1ccc2oc(-c3ccccc3)nc2c1)c1ccccc1F	none
COc1ccc(-c2cc(C(=O)Nc3ccccc3N3CCOCC3)c3ccccc3n2)cc1OC	L major viab 64 (no result: HCT116 bCat-KO, PTEN del growth)
CC(C)(C)NC(=O)C(c1ccc(F)cc1)N(CCc1ccccc1)C(=O)c1ccn[nH]1 (centres undefined)	none (no result: HCT116 bCat-KO, PTEN del growth)
CC(C)N(CC#CCC(O)(c1ccccc1)c1ccccc1)C(C)C	L major viab 88
O=S(=O)(c1ccccc1)N1CCC(O)(CSc2ccc(F)cc2)CC1	none (no result: HCT116 bCat-KO, PTEN del growth)
Clc1ccc2oc(-c3ccccc3)cc(=NCCCN3CCOCC3)c2c1	L major viab 99 (no result: HCT116 bCat-KO, PTEN del growth)
O=C(/C=C/c1cccc2ccccc12)c1ccncc1	HCT116 bCat-KO 1.0, L major viab 100, PTEN del growth 0.9
CC(C)CC(c1nnnn1Cc1ccccc1)N1CCN(C(=O)c2ccco2)CC1 (centres undefined)	L major viab 64.9
CCOc1cc(-c2c(C#N)c(N)nc3c2CCCC3C)ccc1O (centres undefined)	none
O=C(CCN1CCN(C/C=C/c2ccccc2)CC1)Nc1ccccc1	L major viab 93
CCCC(=O)Nc1ccc(C(=O)NNC(=S)NC(=O)c2cccs2)cc1	L major viab 99.1
COc1ccc(C(=O)NC(=S)NNC(=O)c2ccc(NC(=O)C(C)C)cc2)cc1	L major viab 71
C1CCC(Nc2nc3nonc3nc2N2CCSCC2)C1	none (no result: HCT116 bCat-KO, PTEN del growth)
CCCCNC(=O)N1CCN(C/C=C/c2ccccc2)CC1	L major viab 53 (no result: HCT116 bCat-KO, PTEN del growth)
Cc1cc2oc(=O)cc(CN3CCOCC3)c2cc1C	none
Cc1cccc(C)c1OCC(O)CN1CCN(c2ccccn2)CC1 (centres undefined)	none (no result: HCT116 bCat-KO, PTEN del growth)
